Measurements from PMC7104901 (Diabetes Technology & Therapeutics, 2020).

What was measured:
Format in all cases: in vivo, human
[1] = system: subjects with type 1 diabetes; assay: Euglycemic clamp pharmacodynamics; conditions: for Clamp stopped prematurely due to BG reaching threshold (≥200 mg/dL for 30 min): number of subjects after 0.3 U/kg single dose; for GIR-AUC0–12h treatment ratio, point estimate (90% CI): 0.3 U/kg single dose, euglycemic clamp
Outline: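 Randomized, double-blind, 3-period crossover in adult males with T1D; fasted single 0.3 U/kg subcutaneous dose after basal-insulin washout (≥48 h), glulisine stopped ≥10 min predose, BG stable ≥1 h without glucose. A Biostator tracked arterialized venous BG and GIR continuously for 12 h, calibrated every 30 min. Stopped early if BG exceeded 200 mg/dL without glucose for 30 min. Weight-standardized GIR-AUC0–12h given as ratio of geometric means (90% CI).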

[2] = system: subjects with type 1 diabetes; assay: Safety and tolerability; conditions: single 0.3 U/kg dose
Outline: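 Adult males with T1D each got a fasted single subcutaneous 0.3 U/kg dose per period in a double-blind 3-period crossover under 12 h euglycemic clamp. Safety was assessed by 12-lead ECG, vital signs, routine laboratory tests, physical examination, adverse event reporting and injection-site reaction assessment. Treatment-emergent events were counted as subjects reporting per treatment.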

[3] = Plasma insulin aspart pharmacokinetics after single subcutaneous dose; conditions: linear mixed effects model, 0.3 U/kg single dose
Outline: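 Adults with type 1 diabetes, off basal insulin ≥48 h and fasted overnight, clamped at blood glucose 100 mg/dL before subcutaneous dosing. Plasma was separated within 20 min and stored at −60 to −80°C. Samples were assayed by LC-MS/MS (100–8000 pg/mL, LLOQ 100 pg/mL) and censored at any rescue insulin. AUCs used the log-linear trapezoidal rule. Log-parameters were analysed by mixed model and back-transformed with 90% CI.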

[4] = ratio of geometric means vs. NN-Asp-EU
[5] = ratio of geometric means vs. NN-Asp-US

| Substance | Clamp stopped prematurely due to BG reaching threshold (≥200 mg/dL for 30 min) [1] | GIR-AUC0–12h treatment ratio, point estimate (90% CI) [1, 4] | GIR-AUC0–12h treatment ratio, point estimate (90% CI) [1, 5] | Tolerability [2] | INS-AUCinf treatment ratio, point estimate (90% CI) [3, 4] | INS-AUClast treatment ratio, point estimate (90% CI) [3, 4] | INS-Cmax treatment ratio, point estimate (90% CI) [3, 4] | INS-AUCinf treatment ratio, point estimate (90% CI) [3, 5] | INS-AUClast treatment ratio, point estimate (90% CI) [3, 5] | INS-Cmax treatment ratio, point estimate (90% CI) [3, 5] |
| --- | --- | --- | --- | --- | --- | --- | --- | --- | --- | --- |
| insulin aspart [SAR-Asp] | 17 subjects | 0.96 (0.89–1.04) | 0.99 (0.91–1.07) | well tolerated | 0.92 (0.88–0.96) | 0.93 (0.88–0.97) | 0.97 (0.90–1.05) | 0.92 (0.88–0.96) | 0.93 (0.89–0.98) | 0.93 (0.87–1.01) |
| insulin aspart [NN-Asp-US] | 18 subjects | 0.97 (0.90–1.05) | – | – | 1.00 (0.95–1.04) | 1.00 (0.95–1.05) | 1.04 (0.96–1.12) | – | – | – |
| insulin aspart [NN-Asp-EU] | 15 subjects | – | – | – | – | – | – | – | – | – |
